Results from article PMC6634314 (Cell chemical biology, 2019).

Key:
FGFR1 = assay: MIB washout assay; assay type: binding, Human; settings: H23 cells, 1 μM 4h, MIB pulldown ratio SM1-71/SM1-71-R
INSR = assay: MIB washout assay; assay type: binding, Human; settings: H23 cells, 1 μM 4h, MIB pulldown ratio SM1-71/SM1-71-R
AURKA = target: T1, AURKA (Homo sapiens, UniProt O14965); assay: MIB washout assay; assay type: binding
T1 sequence (O14965 1-403): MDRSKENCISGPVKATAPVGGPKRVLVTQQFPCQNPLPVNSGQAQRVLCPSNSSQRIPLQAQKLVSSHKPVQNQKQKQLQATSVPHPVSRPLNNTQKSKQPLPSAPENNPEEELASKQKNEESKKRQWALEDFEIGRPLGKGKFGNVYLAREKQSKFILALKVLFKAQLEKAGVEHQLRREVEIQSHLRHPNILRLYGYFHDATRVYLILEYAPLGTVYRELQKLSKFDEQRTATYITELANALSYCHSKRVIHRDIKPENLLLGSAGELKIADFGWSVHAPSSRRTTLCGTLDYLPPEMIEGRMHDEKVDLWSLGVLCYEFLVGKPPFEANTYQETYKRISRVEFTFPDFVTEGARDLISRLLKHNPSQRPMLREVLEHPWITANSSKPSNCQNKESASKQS

MAP3K11 = assay: MIB washout assay; assay type: binding, Human; settings: H23 cells, 1 μM 4h, MIB pulldown ratio SM1-71/SM1-71-R
CSNK1D = assay: MIB washout assay; assay type: binding, Human; settings: H23 cells, 1 μM 4h, MIB pulldown ratio SM1-71/SM1-71-R
GSK3B = GSK3B (Homo sapiens, UniProt P49841); assay: mass shift assay; assay type: binding; settings: incubated 4 and 24h
In short: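 Kinase protein at 0.12 mM in 10 mM HEPES pH 7.5, 500 mM NaCl, incubated with 0.2 mM test compound at 4°C for 4 h and 24 h. Samples were diluted in 0.1% formic acid and desalted on a C3 pre-column. ESI-TOF was run in positive mode at 120 V, and intact mass was obtained by deconvolution to detect the adduct.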

MAP3K1 = assay: MIB washout assay; assay type: binding, Human; settings: H23 cells, 1 μM 4h, 0h post-washout, MIB pulldown ratio SM1-71/SM1-71-R
CDK17 = assay: MIB washout assay; assay type: binding, Human; settings: H23 cells, 1 μM 4h, MIB pulldown ratio SM1-71/SM1-71-R
PKMYT1 = assay: MIB washout assay; assay type: binding, Human; settings: H23 cells, 1 μM 4h, MIB pulldown ratio SM1-71/SM1-71-R
SRC [1] = target: T2, SRC (Homo sapiens, UniProt P12931); assay: MIB dose-dependent kinase inhibition assay; assay type: binding; settings: read-out: IC50 in the MIB assay, H23 cell lysate, overnight 4°C
SRC [2] = target: T2, SRC; assay: MIB washout assay; assay type: binding; settings: H23 cells, 1 μM 4h, MIB pulldown ratio SM1-71/SM1-71-R
CDK13 = settings: H23 cells, 1 μM 4h, MIB pulldown ratio SM1-71/SM1-71-R
GAK = target: T3, GAK (Homo sapiens, UniProt O14976); assay: MIB washout assay; assay type: binding; settings: H23 cells, 1 μM 4h, MIB pulldown ratio SM1-71/SM1-71-R
T3 sequence (O14976 1-1311): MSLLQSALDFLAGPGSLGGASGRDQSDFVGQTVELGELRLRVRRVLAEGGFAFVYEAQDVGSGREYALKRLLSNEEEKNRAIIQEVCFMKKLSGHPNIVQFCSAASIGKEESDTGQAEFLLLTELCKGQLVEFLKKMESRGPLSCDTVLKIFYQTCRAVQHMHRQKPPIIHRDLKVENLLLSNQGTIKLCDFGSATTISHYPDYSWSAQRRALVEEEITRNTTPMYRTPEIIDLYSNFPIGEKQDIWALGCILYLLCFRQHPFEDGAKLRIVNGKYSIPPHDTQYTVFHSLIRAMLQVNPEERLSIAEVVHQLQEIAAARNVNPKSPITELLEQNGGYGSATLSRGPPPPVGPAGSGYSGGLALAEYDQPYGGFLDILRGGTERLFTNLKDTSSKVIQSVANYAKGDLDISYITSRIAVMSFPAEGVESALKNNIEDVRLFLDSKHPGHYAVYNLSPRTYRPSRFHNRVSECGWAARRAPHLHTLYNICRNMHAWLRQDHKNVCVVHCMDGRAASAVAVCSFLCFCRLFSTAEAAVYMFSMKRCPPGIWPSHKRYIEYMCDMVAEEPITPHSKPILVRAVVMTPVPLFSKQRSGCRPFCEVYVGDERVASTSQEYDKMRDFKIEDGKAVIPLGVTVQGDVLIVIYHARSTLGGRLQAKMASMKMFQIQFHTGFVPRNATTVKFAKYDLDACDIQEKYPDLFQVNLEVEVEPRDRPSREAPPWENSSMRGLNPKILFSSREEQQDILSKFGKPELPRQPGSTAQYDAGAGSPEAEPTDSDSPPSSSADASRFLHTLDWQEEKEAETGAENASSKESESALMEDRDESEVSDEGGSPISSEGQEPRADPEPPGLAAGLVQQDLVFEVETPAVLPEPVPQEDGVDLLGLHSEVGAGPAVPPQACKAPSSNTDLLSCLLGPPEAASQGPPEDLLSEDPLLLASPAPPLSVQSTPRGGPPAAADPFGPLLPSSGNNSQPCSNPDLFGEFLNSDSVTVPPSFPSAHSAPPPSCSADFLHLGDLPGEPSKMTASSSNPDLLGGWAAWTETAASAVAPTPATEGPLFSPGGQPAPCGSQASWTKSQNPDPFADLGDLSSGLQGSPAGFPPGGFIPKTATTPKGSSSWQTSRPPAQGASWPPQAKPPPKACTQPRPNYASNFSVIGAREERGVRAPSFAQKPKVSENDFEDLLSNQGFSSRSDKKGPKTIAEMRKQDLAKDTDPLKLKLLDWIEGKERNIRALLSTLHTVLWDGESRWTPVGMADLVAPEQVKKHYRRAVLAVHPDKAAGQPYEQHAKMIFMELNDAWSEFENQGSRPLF

TEC = assay: MIB washout assay; assay type: binding, Human
43 recombinant kinases = assay: thermal stability shift assay; assay type: binding; settings: 21 of 43 recombinant kinases; protein 2 μM, inhibitor 10 μM
AAK1 = AAK1 (Homo sapiens, UniProt Q2M2I8); assay: MIB dose-dependent kinase inhibition assay; assay type: binding; settings: read-out: IC50 in the MIB assay, H23 cell lysate, overnight 4°C
TNIK = assay: MIB washout assay; assay type: binding, Human; settings: H23 cells, 1 μM 4h, MIB pulldown ratio SM1-71/SM1-71-R
[3] = H23 cells, 1 μM 4h, 0h post-washout, MIB pulldown ratio SM1-71/SM1-71-R
[4] = H23 cells, 1 μM 4h, 6h post-washout, MIB pulldown ratio SM1-71/SM1-71-R

T2 sequence (P12931 whole entry): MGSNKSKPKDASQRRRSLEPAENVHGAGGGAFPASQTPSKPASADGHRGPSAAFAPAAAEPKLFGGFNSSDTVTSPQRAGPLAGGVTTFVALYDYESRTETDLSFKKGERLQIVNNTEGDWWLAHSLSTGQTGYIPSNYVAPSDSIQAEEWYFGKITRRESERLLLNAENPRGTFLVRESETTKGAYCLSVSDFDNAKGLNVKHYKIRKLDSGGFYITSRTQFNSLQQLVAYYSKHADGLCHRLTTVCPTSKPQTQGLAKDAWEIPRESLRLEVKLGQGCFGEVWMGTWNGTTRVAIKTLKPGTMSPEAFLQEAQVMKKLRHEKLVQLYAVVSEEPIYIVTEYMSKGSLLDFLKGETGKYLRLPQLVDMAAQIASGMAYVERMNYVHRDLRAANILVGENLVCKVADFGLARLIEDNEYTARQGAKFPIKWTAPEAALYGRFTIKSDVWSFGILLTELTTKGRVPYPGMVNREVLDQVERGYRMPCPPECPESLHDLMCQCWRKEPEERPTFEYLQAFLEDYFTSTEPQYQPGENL
GSK3B, sequence (P49841 whole entry, species assumed): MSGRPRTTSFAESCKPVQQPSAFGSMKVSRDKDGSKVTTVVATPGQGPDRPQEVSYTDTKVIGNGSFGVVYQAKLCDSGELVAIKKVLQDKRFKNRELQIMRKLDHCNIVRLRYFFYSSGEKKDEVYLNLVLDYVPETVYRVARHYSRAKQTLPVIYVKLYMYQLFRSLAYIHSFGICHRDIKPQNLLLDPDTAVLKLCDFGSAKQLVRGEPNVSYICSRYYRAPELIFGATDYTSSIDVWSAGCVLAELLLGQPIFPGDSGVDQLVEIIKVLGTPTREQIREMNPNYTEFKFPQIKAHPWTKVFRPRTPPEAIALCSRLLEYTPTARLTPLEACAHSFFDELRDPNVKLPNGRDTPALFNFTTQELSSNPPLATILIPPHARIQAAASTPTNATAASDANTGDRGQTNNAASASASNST
AAK1, sequence (Q2M2I8 whole entry): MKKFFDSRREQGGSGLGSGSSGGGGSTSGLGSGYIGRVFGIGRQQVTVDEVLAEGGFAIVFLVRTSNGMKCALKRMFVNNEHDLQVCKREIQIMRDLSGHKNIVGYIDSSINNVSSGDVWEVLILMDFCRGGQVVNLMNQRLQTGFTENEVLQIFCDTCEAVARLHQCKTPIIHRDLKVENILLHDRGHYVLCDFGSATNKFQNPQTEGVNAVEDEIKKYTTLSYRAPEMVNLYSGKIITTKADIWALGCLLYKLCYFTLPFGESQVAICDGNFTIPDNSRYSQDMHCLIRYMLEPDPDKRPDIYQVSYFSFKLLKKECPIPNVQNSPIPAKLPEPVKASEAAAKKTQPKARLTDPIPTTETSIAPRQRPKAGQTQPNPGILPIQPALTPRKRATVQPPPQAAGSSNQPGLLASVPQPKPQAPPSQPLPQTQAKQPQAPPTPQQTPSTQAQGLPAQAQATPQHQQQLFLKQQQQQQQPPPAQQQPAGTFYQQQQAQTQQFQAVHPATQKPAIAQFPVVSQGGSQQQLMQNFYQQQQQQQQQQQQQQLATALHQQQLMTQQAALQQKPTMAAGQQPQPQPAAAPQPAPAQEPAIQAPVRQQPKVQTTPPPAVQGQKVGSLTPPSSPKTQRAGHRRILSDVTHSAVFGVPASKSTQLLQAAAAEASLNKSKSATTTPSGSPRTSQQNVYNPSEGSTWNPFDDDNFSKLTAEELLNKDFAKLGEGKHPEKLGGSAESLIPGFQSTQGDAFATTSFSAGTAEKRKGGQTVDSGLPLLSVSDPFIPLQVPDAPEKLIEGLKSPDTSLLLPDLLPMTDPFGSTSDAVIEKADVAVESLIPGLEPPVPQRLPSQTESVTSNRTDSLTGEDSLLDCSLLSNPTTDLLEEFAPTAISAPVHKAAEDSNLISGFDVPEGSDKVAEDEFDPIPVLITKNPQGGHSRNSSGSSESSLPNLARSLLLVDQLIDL

## C=CC(=O)Nc1ccccc1Nc1nc(Nc2ccc(N3CCN(C)CC3)cc2)ncc1Cl [SM1-71]
FGFR1; 0h post-washout
  BI-0h: 0.45
FGFR1; 6h post-washout
  BI-6h: 0.42
INSR; 0h post-washout
  BI-0h: 0.52
INSR; 6h post-washout
  BI-6h: 0.76
AURKA; [3]
  BI-0h: 1.16
AURKA; [4]
  BI-6h: 2.38
AURKA; class from BI 0h and 6h
  Binding: Strongly Reversible (BI0h,6h greater than 1 suggesting a strong preference for reversible mode of inhibition)
MAP3K11; 0h post-washout
  BI-0h: 0.6
MAP3K11; 6h post-washout
  BI-6h: 0.76
CSNK1D; 0h post-washout
  BI-0h: 0.71
CSNK1D; 6h post-washout
  BI-6h: 0.78
GSK3B
  covalent adduct formation (mass shift): formed covalent adducts
MAP3K1
  BI-0h: 0.2
CDK17; 0h post-washout
  BI-0h: 0.46
CDK17; 6h post-washout
  BI-6h: 0.76
PKMYT1; 0h post-washout
  BI-0h: 0.47
PKMYT1; 6h post-washout
  BI-6h: 0.8
SRC [1]
  IC50: < 10 nM
SRC [2]; 0h post-washout
  BI-0h: 0.19
SRC [2]; 6h post-washout
  BI-6h: 0.13
CDK13; 0h post-washout
  BI-0h: 0.57
CDK13; 6h post-washout
  BI-6h: 0.57
GAK; 0h post-washout
  BI-0h: 0.07
GAK; 6h post-washout
  BI-6h: 0.04
TEC; [3]
  BI-0h: 1.02
TEC; [4]
  BI-6h: 1.43
TEC; class from BI 0h and 6h
  Binding: Strongly Reversible (BI0h,6h greater than 1 suggesting a strong preference for reversible mode of inhibition)
43 recombinant kinases
  ΔTm shifts: > 6 °C
AAK1
  IC50: < 10 nM
TNIK; 0h post-washout
  BI-0h: 0.67
TNIK; 6h post-washout
  BI-6h: 0.74
